The source made the active and inactive calls. No cut-off for these calls is given here.
Columns and labels:
[1] = test system: HCT-116; test: Antiproliferative activity against human HCT116 cells after 72 hrs by MTT assay; assay type: functional, cell-based; details: HCT-116, 72 h
In short: (§1)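 MTT assay: cells seeded at 4000 per well, attached overnight, exposed to compound over 1.0–100.0 range for 72 h. MTT then added, 4 h more at 37 °C. Formazan dissolved in DMSO, absorbance at 570 nm. Triplicate wells in three independent experiments. IC50 from dose-effect analysis.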

[2] = test system: HL-60; test: Antiproliferative activity against human HL60 cells after 72 hrs by MTT assay; assay type: functional, cell-based; details: HL-60, 72 h; in short: as §1
[3] = test system: OVCAR-8; test: Antiproliferative activity against human OVCAR8 cells after 72 hrs by MTT assay; assay type: functional, cell-based; details: OVCAR-8, 72 h; in short: as §1
[4] = biological target: T1, RAC-alpha serine/threonine-protein kinase (Homo sapiens, UniProt P31749); test: Inhibition of Akt1 (unknown origin) using ATP/eNOS as substrate preincubated for 5 mins followed by substrate addition measured after 30 mins by fluorescence polarization assay
T1 sequence (P31749 whole entry): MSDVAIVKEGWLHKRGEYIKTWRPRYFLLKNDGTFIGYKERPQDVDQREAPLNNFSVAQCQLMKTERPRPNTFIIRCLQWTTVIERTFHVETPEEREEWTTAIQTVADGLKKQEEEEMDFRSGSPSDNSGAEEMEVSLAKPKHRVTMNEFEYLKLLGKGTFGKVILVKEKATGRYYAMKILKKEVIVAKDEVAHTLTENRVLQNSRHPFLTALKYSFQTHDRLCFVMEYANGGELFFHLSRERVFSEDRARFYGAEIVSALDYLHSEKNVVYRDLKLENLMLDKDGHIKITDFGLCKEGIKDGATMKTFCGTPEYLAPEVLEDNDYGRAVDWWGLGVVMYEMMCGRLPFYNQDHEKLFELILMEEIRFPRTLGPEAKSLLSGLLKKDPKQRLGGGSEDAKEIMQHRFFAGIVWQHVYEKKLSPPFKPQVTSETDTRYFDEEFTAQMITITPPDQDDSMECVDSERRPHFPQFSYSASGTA

[5] = biological target: T1, RAC-alpha serine/threonine-protein kinase; test: Inhibition of Akt1 (unknown origin) using ATP/eNOS as substrate at 10 uM preincubated for 5 mins followed by substrate addition measured after 30 mins by fluorescence polarization assay
In short: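 Competitive fluorescence polarization kinase assay. 4 ng Akt1 in 2.5× kinase buffer (62.5 mM Tris-HCl pH 7.5, 25 mM MgCl₂, 12.5 mM β-glycerophosphate, 0.25 mM Na₃VO₄, 5 mM DTT) preincubated with DMSO vehicle or compound for 5 min at room temperature. ATP/eNOS substrate cocktail then added. Reaction stopped with 50 mM EDTA (pH 8.0), activity read per kit instructions. Single-point inhibition measured at 10.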

[6] = biological target: T1, RAC-alpha serine/threonine-protein kinase; test: Inhibition of Akt1 in human OVCAR8 cells assessed as effect on total GSK3beta level at 1 uM by Western blotting analysis; assay type: cell-based; details: OVCAR-8
In short: (§2)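 OVCAR-8 cells treated, washed with ice-cold PBS, lysed in buffer with NaF, β-glycerophosphate and PMSF. Lysate cleared at 13,000 rpm for 30 min at 4 °C, protein measured by Bradford. 40–80 of lysate protein run on SDS-PAGE and transferred to nitrocellulose. Blots probed with primary antibodies, then HRP secondaries, detected by ECL.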

[7] = biological target: Tyrosine-protein kinase JAK2 (Homo sapiens) (UniProt O60674); test: Inhibition of JAK2 (unknown origin) at 0.8 ug/ml
Sequence of Tyrosine-protein kinase JAK2 (Homo sapiens) (O60674 whole entry): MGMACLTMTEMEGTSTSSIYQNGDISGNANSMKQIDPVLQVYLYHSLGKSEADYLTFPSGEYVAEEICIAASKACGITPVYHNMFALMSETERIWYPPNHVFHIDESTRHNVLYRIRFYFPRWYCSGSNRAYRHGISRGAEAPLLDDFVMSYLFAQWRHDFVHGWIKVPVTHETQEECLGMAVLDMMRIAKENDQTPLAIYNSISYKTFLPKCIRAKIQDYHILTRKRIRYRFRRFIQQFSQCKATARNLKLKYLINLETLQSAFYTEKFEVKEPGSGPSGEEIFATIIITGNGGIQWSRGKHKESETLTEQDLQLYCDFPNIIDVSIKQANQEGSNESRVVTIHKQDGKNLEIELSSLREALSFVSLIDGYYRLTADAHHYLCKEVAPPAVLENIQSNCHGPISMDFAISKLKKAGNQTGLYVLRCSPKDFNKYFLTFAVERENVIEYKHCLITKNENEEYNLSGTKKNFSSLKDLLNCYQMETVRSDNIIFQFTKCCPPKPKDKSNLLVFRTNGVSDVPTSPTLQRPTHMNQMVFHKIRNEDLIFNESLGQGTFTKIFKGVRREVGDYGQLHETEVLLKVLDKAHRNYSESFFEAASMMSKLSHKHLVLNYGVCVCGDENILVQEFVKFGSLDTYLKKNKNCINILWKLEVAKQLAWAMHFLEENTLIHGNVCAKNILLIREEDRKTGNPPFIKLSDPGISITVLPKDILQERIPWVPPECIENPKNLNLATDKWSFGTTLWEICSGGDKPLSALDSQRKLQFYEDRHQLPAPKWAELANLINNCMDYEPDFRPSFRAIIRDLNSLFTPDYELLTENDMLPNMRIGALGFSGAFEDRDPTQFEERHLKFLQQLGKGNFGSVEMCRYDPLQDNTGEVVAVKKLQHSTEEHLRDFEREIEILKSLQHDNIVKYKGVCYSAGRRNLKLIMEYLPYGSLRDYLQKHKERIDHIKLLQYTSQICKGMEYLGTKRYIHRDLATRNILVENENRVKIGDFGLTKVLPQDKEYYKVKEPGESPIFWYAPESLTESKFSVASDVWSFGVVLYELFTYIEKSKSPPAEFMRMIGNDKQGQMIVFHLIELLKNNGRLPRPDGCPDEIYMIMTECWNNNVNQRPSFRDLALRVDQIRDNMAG

[8] = biological target: Tyrosine-protein kinase SYK (Homo sapiens) (UniProt P43405); test: Inhibition of SYK (unknown origin) at 0.8 ug/ml
[9] = biological target: Glycogen synthase kinase-3 beta (Homo sapiens) (UniProt P49841); test: Inhibition of GSK3beta (unknown origin) at 0.8 ug/ml
Sequence of Glycogen synthase kinase-3 beta (Homo sapiens) (P49841 whole entry, looked up): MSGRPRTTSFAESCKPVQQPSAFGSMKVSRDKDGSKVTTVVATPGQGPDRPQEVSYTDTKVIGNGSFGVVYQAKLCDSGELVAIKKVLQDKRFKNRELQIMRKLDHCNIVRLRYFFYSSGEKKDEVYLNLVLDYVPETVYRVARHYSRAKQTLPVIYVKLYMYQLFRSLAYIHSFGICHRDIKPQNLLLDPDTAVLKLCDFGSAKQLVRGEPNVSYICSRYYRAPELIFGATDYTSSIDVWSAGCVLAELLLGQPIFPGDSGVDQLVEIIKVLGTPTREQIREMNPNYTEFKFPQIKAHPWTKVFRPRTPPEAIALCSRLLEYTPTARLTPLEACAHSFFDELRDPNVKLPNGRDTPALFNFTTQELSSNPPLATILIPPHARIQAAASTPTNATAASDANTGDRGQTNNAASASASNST

[10] = biological target: T2, Inhibitor of nuclear factor kappa-B kinase subunit beta (Homo sapiens) (UniProt O14920); test: Inhibition of IKKbeta (unknown origin) at 0.8 ug/ml
T2 sequence (whole entry): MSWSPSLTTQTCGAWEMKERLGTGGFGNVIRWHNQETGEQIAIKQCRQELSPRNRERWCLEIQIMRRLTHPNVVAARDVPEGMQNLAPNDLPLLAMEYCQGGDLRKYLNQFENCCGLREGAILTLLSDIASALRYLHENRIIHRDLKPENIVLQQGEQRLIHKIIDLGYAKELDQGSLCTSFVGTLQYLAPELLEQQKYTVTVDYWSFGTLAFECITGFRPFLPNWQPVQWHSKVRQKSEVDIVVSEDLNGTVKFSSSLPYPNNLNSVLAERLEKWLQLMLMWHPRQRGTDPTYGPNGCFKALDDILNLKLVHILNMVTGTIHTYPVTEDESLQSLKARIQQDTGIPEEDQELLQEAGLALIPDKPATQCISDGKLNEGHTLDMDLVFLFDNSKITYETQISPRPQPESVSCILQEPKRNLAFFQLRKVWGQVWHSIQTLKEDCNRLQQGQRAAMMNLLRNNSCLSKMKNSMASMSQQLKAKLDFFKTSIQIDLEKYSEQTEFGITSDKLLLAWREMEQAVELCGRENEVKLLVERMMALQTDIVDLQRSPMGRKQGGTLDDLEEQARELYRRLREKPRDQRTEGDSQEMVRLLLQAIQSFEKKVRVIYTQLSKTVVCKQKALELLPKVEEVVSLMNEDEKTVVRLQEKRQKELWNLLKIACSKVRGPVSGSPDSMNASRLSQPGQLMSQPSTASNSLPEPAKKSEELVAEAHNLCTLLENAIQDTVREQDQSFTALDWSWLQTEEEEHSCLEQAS

[11] = species on record: Homo sapiens; test: Inhibition of Drak (unknown origin) at 0.8 ug/ml
[12] = biological target: T3, Serine/threonine-protein kinase B-raf (Homo sapiens, UniProt P15056); test: Inhibition of BRAF1 (unknown origin)
T3 sequence (P15056 whole entry): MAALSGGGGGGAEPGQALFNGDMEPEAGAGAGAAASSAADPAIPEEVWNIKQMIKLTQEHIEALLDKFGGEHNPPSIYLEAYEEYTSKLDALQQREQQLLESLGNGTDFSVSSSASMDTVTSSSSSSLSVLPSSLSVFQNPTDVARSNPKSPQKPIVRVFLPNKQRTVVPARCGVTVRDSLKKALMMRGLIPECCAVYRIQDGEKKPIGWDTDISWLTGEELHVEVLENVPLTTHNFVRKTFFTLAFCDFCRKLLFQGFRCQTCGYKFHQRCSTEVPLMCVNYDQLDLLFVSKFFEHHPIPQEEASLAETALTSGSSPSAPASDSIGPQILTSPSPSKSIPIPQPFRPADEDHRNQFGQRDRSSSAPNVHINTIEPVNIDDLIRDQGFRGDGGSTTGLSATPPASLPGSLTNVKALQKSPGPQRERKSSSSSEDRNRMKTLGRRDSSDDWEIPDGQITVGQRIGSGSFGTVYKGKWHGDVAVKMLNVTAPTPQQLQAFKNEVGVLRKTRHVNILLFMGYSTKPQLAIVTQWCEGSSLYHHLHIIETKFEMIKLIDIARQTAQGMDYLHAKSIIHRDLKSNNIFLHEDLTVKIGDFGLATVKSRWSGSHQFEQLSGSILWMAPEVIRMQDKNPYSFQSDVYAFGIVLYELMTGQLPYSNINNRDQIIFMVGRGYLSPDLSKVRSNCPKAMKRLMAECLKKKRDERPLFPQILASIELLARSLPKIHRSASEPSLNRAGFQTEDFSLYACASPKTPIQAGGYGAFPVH

[13] = biological target: T4, Aurora kinase A (Homo sapiens) (UniProt O14965); test: Inhibition of Aurora A (unknown origin) at 0.8 ug/ml
T4 sequence (whole entry): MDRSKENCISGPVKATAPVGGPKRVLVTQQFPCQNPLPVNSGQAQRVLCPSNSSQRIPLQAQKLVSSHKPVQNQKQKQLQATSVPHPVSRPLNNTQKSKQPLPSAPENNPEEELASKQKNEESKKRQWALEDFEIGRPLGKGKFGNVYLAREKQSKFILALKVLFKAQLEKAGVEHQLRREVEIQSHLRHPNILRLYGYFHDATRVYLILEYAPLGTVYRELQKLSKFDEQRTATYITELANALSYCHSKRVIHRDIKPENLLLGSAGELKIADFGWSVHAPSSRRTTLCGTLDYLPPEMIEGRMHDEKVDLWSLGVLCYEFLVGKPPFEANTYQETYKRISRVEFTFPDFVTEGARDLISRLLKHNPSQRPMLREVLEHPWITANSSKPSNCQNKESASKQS

[14] = biological target: T1, RAC-alpha serine/threonine-protein kinase; test: Inhibition of Akt1 in human OVCAR8 cells assessed as GSK3beta phosphorylation at 1 uM by Western blotting analysis; assay type: cell-based; details: OVCAR-8; in short: as §2
[15] = biological target: T1, RAC-alpha serine/threonine-protein kinase; test: Inhibition of Akt1-mediated phosphorylation at Ser473 in human OVCAR8 cells at 1 uM by Western blotting analysis; assay type: cell-based; details: OVCAR-8; in short: as §2
[16] = test system: OVCAR-8; test: Induction of apoptosis in human OVCAR8 cells assessed as accumulation at sub-G1 phase at 20 uM after 48 hrs by annexin V-FITC/propidium iodide staining-based FACS flow cytometric analysis (reference value: 1.2%); assay type: functional
In short: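 OVCAR-8 cells (5 × 10⁴ cells/ml, 5 ml) grown in 25 cm² flasks, treated with vehicle or compound for 48 h. Cells harvested, washed twice with ice-cold PBS, stained with annexin V-FITC/propidium iodide, analysed by flow cytometry.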

[17] = Inhibition of Drak (unknown origin); design: species or system Homo sapiens
[18] = biological target: T3, Serine/threonine-protein kinase B-raf

Row | Structure (SMILES) | IC50 [1] [µM] | IC50 [2] [µM] | IC50 [3] [µM] | IC50 [4] [µM] | other results
1 | Clc1ccc(C(NC2CCCCC2)c2ccc(-c3cccnc3)cc2)cc1 (stereo unspecified) | – | – | – | – | inhibition [5]: 20%
2 | O=S(=O)(NCCNC/C=C/c1ccc(Br)cc1)c1cccc2cnccc12 | 15.7 | 11.4 | 10.5 | – | –
3 | Clc1ccc(C(Nc2ccccc2)c2ccc(-c3ccncc3)cc2)cc1 (stereo unspecified) | – | – | – | – | inhibition [5]: 26%
4 | CN[C@@H]1C[C@H]2O[C@@](C)([C@@H]1OC)n1c3ccccc3c3c4c(c5c6ccccc6n2c5c31)C(=O)NC4 [STAUROSPORINE] | – | – | – | – | IC50 [17]: 0.026 µM; IC50 [18]: 0.015 µM
5 | CC(C)CNC(c1ccc(Cl)cc1)c1ccc(-c2cccnc2)cc1 (stereo unspecified) | – | – | – | – | inhibition [5]: 10%
6 | CC(C)(C)NC(c1ccc(Cl)cc1)c1ccc(-c2cccnc2)cc1 (stereo unspecified) | – | – | – | – | inhibition [5]: 19%
7 | Clc1ccc(C(NC2CCCCC2)c2ccc(-c3cn[nH]c3)cc2)cc1 (stereo unspecified) | 26.8 | 2.1 | 5.5 | 1.1 | –
8 | Clc1ccc(C(Nc2ccccc2)c2ccc(-c3cn[nH]c3)cc2)cc1 (stereo unspecified) | – | – | – | – | inhibition [5]: 29%
9 | Clc1ccc(C(NCc2ccccc2)c2ccc(-c3ccncc3)cc2)cc1 (stereo unspecified) | 16.3 | 12.5 | 18.5 | 1.25 | –
10 | OCCNC(c1ccc(Cl)cc1)c1ccc(-c2cn[nH]c2)cc1 (stereo unspecified) | 27.6 | – | 34.7 | 0.65 | –
11 | CC(C)NC(c1ccc(Cl)cc1)c1ccc(-c2ccncc2)cc1 (stereo unspecified) | 17.3 | 13.9 | 22.8 | 0.22 | –
12 | Clc1ccc(C(NCc2ccccc2)c2ccc(-c3ncnc4[nH]cnc34)cc2)cc1 (stereo unspecified) | 16.2 | 12.1 | 12.5 | 0.74 | –

The remaining compounds from weak to strong by IC50 [1], led by results:

Row | IC50 [1] [µM] | IC50 [2] [µM] | IC50 [3] [µM] | IC50 [4] [µM] | Structure (SMILES) | other results
13 | 15.6 | 7.8 | 7.9 | 0.48 | Clc1ccc(C(NC2CC2)c2ccc(-c3cn[nH]c3)cc2)cc1 (stereo unspecified) | –
14 | 15.5 | 3.3 | 16.3 | 1.43 | CC(C)CNC(c1ccc(Cl)cc1)c1ccc(-c2ccncc2)cc1 (stereo unspecified) | –
15 | 14.4 | 3.9 | 16.1 | 0.17 | CC(C)(C)NC(c1ccc(Cl)cc1)c1ccc(-c2ccncc2)cc1 (stereo unspecified) | –
16 | 14.4 | 11 | 8.6 | 0.64 | Clc1ccc(C(NC2CCCCC2)c2ccc(-c3ncnc4[nH]cnc34)cc2)cc1 (stereo unspecified) | –
17 | 14.1 | 5.4 | 8.1 | 0.9 | CC(C)CNC(c1ccc(Cl)cc1)c1ccc(-c2cn[nH]c2)cc1 (stereo unspecified) | –
18 | 13.4 | 11.9 | 30.6 | 0.47 | Clc1ccc(C(NC2CC2)c2ccc(-c3ncnc4[nH]cnc34)cc2)cc1 (stereo unspecified) | –
19 | 12.4 | 3.2 | 15.6 | 1.26 | Clc1ccc(C(NC2CCCCC2)c2ccc(-c3ccncc3)cc2)cc1 (stereo unspecified) | –
20 | 11.6 | 10.7 | 12.2 | 0.37 | CC(C)NC(c1ccc(Cl)cc1)c1ccc(-c2cn[nH]c2)cc1 (stereo unspecified) | –
21 | 10.7 | – | 11.1 | 0.82 | NCCNC(c1ccc(Cl)cc1)c1ccc(-c2cn[nH]c2)cc1 (stereo unspecified) | –
22 | 8.9 | 5.3 | 8.1 | 0.038 | CC(C)(C)NC(c1ccc(Cl)cc1)c1ccc(-c2cn[nH]c2)cc1 (stereo unspecified) | inhibition [6]: inactive; inhibition [7]: 19.5%; inhibition [8]: 0.98%; inhibition [9]: 7.2%; inhibition [10]: 1.8%; inhibition [11]: 12%; IC50 [12]: 0.88 µM; inhibition [13]: 28.3%; inhibition [14]: Active; inhibition [15]: Active; Activity [16]: 66.8%
23 | 8.5 | 13.2 | 17 | 0.16 | CC(C)NC(c1ccc(Cl)cc1)c1ccc(-c2ncnc3nc[nH]c23)cc1 (stereo unspecified) | –
24 | 8.3 | 5.3 | 11.9 | 1.32 | Clc1ccc(C(NCc2ccccc2)c2ccc(-c3cn[nH]c3)cc2)cc1 (stereo unspecified) | –
25 | 7.7 | 5.3 | 9.9 | 0.74 | CC(C)CNC(c1ccc(Cl)cc1)c1ccc(-c2ncnc3nc[nH]c23)cc1 (stereo unspecified) | –

— ChEMBL document CHEMBL3112393, “Structure-based design, synthesis and biological evaluation of diphenylmethylamine derivatives as novel Akt1 inhibitors” (Eur J Med Chem, 2014)
